# Screening results (PubChem)
# Sampled rows, rich in hits. Any-hit rate of the full collection: about 2%.
# IMP-1 inh-1 = inhibitors of Pseudomonas aeruginosa IMP-1 metallo-beta-lactamase; purified IMP-1, nitrocefin hydrolysis, epi-absorbance fluorescence; inhibition, % at 5.6 µM; AID 1556; hit rate 0.45% among 290,000;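 active = inhibition above the mean plus 3 SD of all compounds in the same screening run, cut at about 4.5% in these data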
#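 System: Purified IMP-1 | Read-out basis: Percent enzyme inhibition | Controls: IMP-1 with DMSO as 0%, enzyme-free DMSO as 100% | Replicates: One well per compound | Doses: 5.6 µM nominal single concentration | Detection: Epi-absorbance fluorescence, 480 nm excitation, 530 nm emission | Incubation: 25 °C, 15 min preincubation, 25 min reaction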
# VIM-2 inhibitor = inhibitors of Pseudomonas aeruginosa VIM-2 metallo-beta-lactamase. inhibition, % at 5.6 µM. purified VIM-2, nitrocefin hydrolysis, epi-absorbance fluorescence. hit rate 0.89% among 290,000;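 active = inhibition above the mean of all tested compounds plus 3 SD, cutoff set per screening run, cut at about 7.5% in these data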;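 also: red hydrolysis product quenches plate fluorescence so inhibitors raise well fluorescence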
# MIN6 prolif = inducers of beta-cell replication in MIN6 cells | MIN6 cells proliferation, ATPlite luminescence, 48 h; cells starved in 0.2% serum; 100% = growth in 10% serum | hit rate 0.29% among 330,000 | proliferation, % at 10 µM;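 active = compounds whose signal lies at least 3.5 SD above the mean of all wells on their plate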
# HKDC1 inhibitor = HKDC1 (human) hexokinase inhibition; Q2TB90; recombinant HKDC1, G6PDH/diaphorase resazurin coupled fluorescence; inhibition, % at 20 µM; hit rate 0.16% among 340,000; AID 493160;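 active = inhibition above about 35% when tested at 20 µM, limit read from the data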
# Target sequence (Q2TB90 whole entry, looked up): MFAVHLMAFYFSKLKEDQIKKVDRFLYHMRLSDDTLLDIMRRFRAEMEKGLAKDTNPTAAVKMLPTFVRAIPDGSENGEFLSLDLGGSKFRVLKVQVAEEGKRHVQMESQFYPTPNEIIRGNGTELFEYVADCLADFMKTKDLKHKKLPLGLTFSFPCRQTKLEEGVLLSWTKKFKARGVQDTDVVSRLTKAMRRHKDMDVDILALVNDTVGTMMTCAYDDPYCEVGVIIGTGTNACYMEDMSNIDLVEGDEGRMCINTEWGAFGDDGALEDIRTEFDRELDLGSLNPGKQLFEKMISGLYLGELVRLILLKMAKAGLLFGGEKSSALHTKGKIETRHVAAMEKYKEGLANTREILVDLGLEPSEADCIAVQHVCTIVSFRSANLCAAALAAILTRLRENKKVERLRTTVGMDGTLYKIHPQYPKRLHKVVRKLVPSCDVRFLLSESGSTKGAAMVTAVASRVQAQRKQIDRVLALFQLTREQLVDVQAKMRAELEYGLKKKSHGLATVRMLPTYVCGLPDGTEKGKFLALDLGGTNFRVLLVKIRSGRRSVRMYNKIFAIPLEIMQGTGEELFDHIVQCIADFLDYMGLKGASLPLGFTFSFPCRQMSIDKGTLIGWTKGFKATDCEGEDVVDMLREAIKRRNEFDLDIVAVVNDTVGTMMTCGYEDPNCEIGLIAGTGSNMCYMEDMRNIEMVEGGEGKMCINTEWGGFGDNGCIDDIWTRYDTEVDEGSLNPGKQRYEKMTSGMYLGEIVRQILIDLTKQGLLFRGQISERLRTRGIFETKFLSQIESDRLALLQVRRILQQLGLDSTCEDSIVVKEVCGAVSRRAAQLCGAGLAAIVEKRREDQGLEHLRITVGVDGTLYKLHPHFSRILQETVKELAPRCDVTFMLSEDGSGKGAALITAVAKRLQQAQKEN
#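 Material – in-house recombinant HK5 (HKDC1) enzyme · Quantity – HKDC1 at 5 µg/mL · Buffer or medium – pH 8.0 Tris buffer with 10 mM MgCl2 · Reagent – glucose with 1 mM ATP · Dosing – single 20 µM dose · Times – reaction time 90 min, room temperature, protected from light · Technique – resorufin fluorescence at 613 nm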
# ATG4B inh = ATG4B (human) cysteine protease inhibition | Q9Y4P1 | ATG4B cleavage of LC3-PLA2, NBD-HPC fluorescence, 1 h | inhibition, % at 8.33 µM | hit rate 0.51% among 340,000 | AID 504462; in the data active = inhibition above about 40%
# PvdQ acylase = blocks Pseudomonas aeruginosa PvdQ acylase activity; inhibition, % at 10 µM; purified PvdQ acylase, fluorescence plate reader; AID 488965; hit rate 0.063% among 340,000; in the data active = inhibition above about 30%, passing the limit was not always enough
# IMP-1 inh-2 = blocks IMP-1 metallo-beta-lactamase in VIM-2 selectivity screen; shares compounds with VIM-2 inhibitor; purified IMP-1, nitrocefin hydrolysis, epi-absorbance fluorescence; inhibition, % at 5.6 µM; 1,300 tested, under 10 active; call rule not given here
# VIM-2 FRET inh = VIM-2 FRET inhibition, artifact counter-screen; shares compounds with VIM-2 inhibitor; purified VIM-2, CCF2 FRET substrate hydrolysis; inhibition, % at 5.6 µM; hit rate 23% among 1,300; AID 1857;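 active = inhibition above the mean of all tested compounds plus 3 SD, cut at about 19% in these data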
# TEM-1 inh = TEM-1 inhibition, counter-screen for VIM-2 inhibitors | inhibition, % at 5.6 µM | hit rate 3% among 1,300 | shares compounds with VIM-2 inhibitor | AID 1866 | Purified TEM-1, nitrocefin hydrolysis, epi-absorbance fluorescence;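 active = inhibition above that campaign's mean inhibition plus 3 SD, cut at about 0.46% in these data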
# VIM-2 confirm 2 = confirmation of P. aeruginosa VIM-2 metallo-beta-lactamase inhibitors. shares compounds with VIM-2 inhibitor. purified VIM-2, nitrocefin hydrolysis, epi-absorbance. inhibition, % at 5.6 µM. hit rate 96% among 1,300;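 active = inhibition of the VIM-2 beta-lactamase enzyme above about 11% from the earlier first-round screen, limit read from the data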
# Hits are given with their value; . = inactive; / = no result given.
SMILES,IMP-1 inh-1,VIM-2 inhibitor,MIN6 prolif,HKDC1 inhibitor,ATG4B inh,PvdQ acylase,IMP-1 inh-2,VIM-2 FRET inh,TEM-1 inh,VIM-2 confirm 2
CCOC(=O)C1CCN(C(=O)CCn2c(=O)c3cccn3c3cccnc32)CC1,.,.,.,.,.,.,/,/,/,/
CC(=NNC(=S)Nc1ccc(C)cc1)c1ccccn1,/,/,/,.,.,.,/,/,/,/
O=C(O)C1=C[C@@H](c2csc3ccccc23)C[C@@H](OCCCCO)O1,.,.,.,.,.,.,/,/,/,/
CN1CCN(c2ccc(NC(=O)COc3ccccc3Cl)cc2)CC1,.,20,.,.,.,.,.,.,.,40
Cc1ccc(C)c(S(=O)(=O)Nc2ccc(O)c(C(=O)O)c2)c1,.,.,.,.,.,.,/,/,/,/
COc1ccc(-c2ccc3oc(-c4ccsc4)cc3c2)cc1,/,/,.,.,.,.,/,/,/,/
O=C(CC(C(=O)O)c1cccc(Cl)c1Cl)c1ccccc1 (stereo not drawn),.,15,.,.,.,.,.,29,.,18
S=c1[nH]nc(C2CCCCC2)n1/N=C/c1c(Cl)cccc1Cl,.,.,.,.,.,.,/,/,/,/
CCn1c(=O)c2cc(C(=O)NCCC(C)C)sc2c2ccccc21,.,.,.,.,.,.,/,/,/,/
Cc1cc(Nc2ccc(C)c(C)c2)n2nc(C)nc2n1,.,16,.,.,.,.,.,.,.,34
Cc1ccccc1C(=O)NNC(=O)Nc1ccccc1,.,.,.,/,/,/,/,/,/,/
CCOC(=O)c1c(-c2ccc(-c3ccccc3)cc2)csc1NC(=O)CNCCN(C)C,.,17,.,.,.,.,.,.,.,27
Cc1ccccc1NC(=O)CSCC(=O)Nc1ccccc1C,.,.,.,.,.,.,/,/,/,/
COc1ccccc1Nc1c2ccccc2nc2ccccc12,.,24.1,.,.,.,.,.,.,.,35.7
CC(=O)c1cccc(Nc2nc3ccccc3n3cnnc23)c1,.,14,.,.,.,.,.,.,.,25
CCNc1nc(NC(C)C)nc(Oc2ccc(OCCOc3ccccc3)nn2)n1,.,.,.,.,.,.,/,/,/,/
Cn1c(=O)n(C)c2cc(/C=N/n3cnnc3)ccc21,.,14.8,.,.,.,.,.,.,.,45.0
COc1ccc(Cc2nnc(N/N=C/c3ccc(C)o3)[nH]c2=O)cc1,.,.,.,.,.,.,/,/,/,/
CCn1c(N2CCN(C(=O)c3ccco3)CC2)nc2ccccc21,.,.,.,.,.,.,/,/,/,/
Cn1nc(-c2ccc(NCCO)c([N+](=O)[O-])c2)c2ccccc2c1=O,.,16,.,.,.,.,.,.,.,45
CCCn1c2ccc(C)cc2c2nnc(SCCN3CCOCC3)nc21,.,16.7,.,.,.,.,.,.,.,27.3
CCOC(=O)C1CCN(C(=O)COC(=O)c2cccc(NS(=O)(=O)c3ccccc3)c2)CC1,/,/,/,.,.,.,/,/,/,/
COc1cccc(/C=C2/Sc3ccc(C(=O)NCCCN4CCCC4)cc3NC2=O)c1,.,16,.,.,.,.,.,43,.,28
COc1ccc(N2CCc3c(C)nc4c(OC)cc(OC)cc4c32)cc1,.,14.6,.,.,.,.,.,.,.,22.0
CCCCN(CC)CCCNC(=O)c1cc2c(=O)n(CC)c3ccccc3c2s1,.,12,.,.,.,.,.,.,.,22
CCOCCc1nnc(NC(=O)CCS(=O)(=O)c2ccccc2)s1,.,12.4,.,.,.,.,.,.,.,14.4
COc1ccc(C=O)c2[nH]c3c(Cl)ncnc3c12,.,15.8,.,.,.,.,.,.,.,24.2
Cc1nc2ncccn2c1-c1csc(Nc2ccc(O)cc2)n1,.,17,.,.,.,.,.,.,.,28
